Key:
[1] = biological target: Tyrosine-protein kinase BTK (Homo sapiens, UniProt Q06187); assay: Inhibition of human recombinant full-length N-terminal His-tagged BTK expressed in baculovirus infected Sf9 insect cells measured after 60 mins by ADP-Glo kinase assay
[2] = Antiproliferative activity against human Ramos cells measured after 48 hrs by CCK-8 assay; type: functional, cell-based
Outline: (§1)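 Cells seeded at 2000–3000 cells/well and kept one day at 37 °C, 5% CO₂ in RPMI1640 with 10% FBS. Viability was read by CCK-8 absorbance at 450 nm, and seeding was adjusted to give 0.5–1.2 absorbance. IC50 was derived by curve fitting.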

[3] = Antiproliferative activity against human Raji cells measured after 48 hrs by CCK-8 assay; type: functional, cell-based; outline: as §1
[4] = Cell cycle arrest in human Ramos cells assessed as accumulation at G0/G1 phase at 10 uM measured after 48 hrs by propidium iodide based flow cytometry (reference value: 39.95 %); type: functional
Outline: (§2)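 Ramos cells at about 2 × 10⁵ cells/well were treated for 48 h, then fixed overnight in 70% ethanol at 4 °C. After a PBS wash they were stained with propidium iodide for 10 min under subdued light. Cell-cycle phase distribution was determined by flow cytometry.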

[5] = Cell cycle arrest in human Ramos cells assessed as accumulation at S phase at 10 uM measured after 48 hrs by propidium iodide based flow cytometry (reference value: 55.07 %); type: functional; outline: as §2
[6] = Cell cycle arrest in human Ramos cells assessed as accumulation at G2/M phase at 10 uM measured after 48 hrs by propidium iodide based flow cytometry (reference value: 4.98 %); type: functional; outline: as §2
Ramos [7] = assay: Induction of apoptosis in human Ramos cells assessed as viable cells at 10 uM measured after 48 hrs by Annexin V-FITC/propidium iodide based flow cytometry relative to control; type: functional
Outline: (§3)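 Ramos cells at 1–5 × 10⁵ cells/well were treated for 48 h in medium with 5% FBS, with a DMSO solvent control. They were […], stained with Annexin V-FITC/propidium iodide, and analysed by flow cytometry.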

Ramos [8] = assay: Induction of apoptosis in human Ramos cells assessed as late apoptotic cells at 10 uM measured after 48 hrs by Annexin V-FITC/propidium iodide based flow cytometry relative to control; type: functional; outline: as §3
Ramos [9] = assay: Induction of apoptosis in human Ramos cells assessed as early apoptotic cells at 10 uM measured after 48 hrs by Annexin V-FITC/propidium iodide based flow cytometry relative to control; type: functional; outline: as §3
Ramos [10] = assay: Induction of apoptosis in human Ramos cells assessed as necrotic cells at 10 uM measured after 48 hrs by Annexin V-FITC/propidium iodide based flow cytometry (reference value: 0.2 %); type: functional; outline: as §3
Ramos [11] = assay: Induction of apoptosis in human Ramos cells assessed as viable cells at 1 uM measured after 48 hrs by Annexin V-FITC/propidium iodide based flow cytometry relative to control; type: functional; conditions: read-out: Activity; outline: as §3
Ramos [12] = assay: Induction of apoptosis in human Ramos cells assessed as late apoptotic cells at 1 uM measured after 48 hrs by Annexin V-FITC/propidium iodide based flow cytometry relative to control; type: functional; outline: as §3
[13] = Cell cycle arrest in human Ramos cells assessed as accumulation at G0/G1 phase at 1 uM measured after 48 hrs by propidium iodide based flow cytometry (reference value: 39.95 %); type: functional; outline: as §2
[14] = Cell cycle arrest in human Ramos cells assessed as accumulation at S phase at 1 uM measured after 48 hrs by propidium iodide based flow cytometry (reference value: 55.07 %); type: functional; outline: as §2
[15] = Cell cycle arrest in human Ramos cells assessed as accumulation at G2/M phase at 1 uM measured after 48 hrs by propidium iodide based flow cytometry (reference value: 4.98 %); type: functional; outline: as §2
[16] = Cell cycle arrest in human Ramos cells assessed as accumulation at G0/G1 phase at 5 uM measured after 48 hrs by propidium iodide based flow cytometry (reference value: 39.95 %); type: functional; outline: as §2
[17] = Cell cycle arrest in human Ramos cells assessed as accumulation at S phase at 5 uM measured after 48 hrs by propidium iodide based flow cytometry (reference value: 55.07 %); type: functional; outline: as §2
[18] = Cell cycle arrest in human Ramos cells assessed as accumulation at G2/M phase at 5 uM measured after 48 hrs by propidium iodide based flow cytometry (reference value: 4.98 %); type: functional; outline: as §2
Ramos [19] = assay: Induction of apoptosis in human Ramos cells assessed as early apoptotic cells at 1 uM measured after 48 hrs by Annexin V-FITC/propidium iodide based flow cytometry relative to control; type: functional; outline: as §3
Ramos [20] = assay: Induction of apoptosis in human Ramos cells assessed as necrotic cells at 1 uM measured after 48 hrs by Annexin V-FITC/propidium iodide based flow cytometry (reference value: 0.2 %); type: functional; outline: as §3
Ramos [21] = assay: Induction of apoptosis in human Ramos cells assessed as viable cells at 5 uM measured after 48 hrs by Annexin V-FITC/propidium iodide based flow cytometry relative to control; type: functional; conditions: read-out: Activity; outline: as §3
Ramos [22] = assay: Induction of apoptosis in human Ramos cells assessed as late apoptotic cells at 5 uM measured after 48 hrs by Annexin V-FITC/propidium iodide based flow cytometry relative to control; type: functional; outline: as §3
Ramos [23] = assay: Induction of apoptosis in human Ramos cells assessed as early apoptotic cells at 5 uM measured after 48 hrs by Annexin V-FITC/propidium iodide based flow cytometry relative to control; type: functional; outline: as §3
Ramos [24] = assay: Induction of apoptosis in human Ramos cells assessed as necrotic cells at 5 uM measured after 48 hrs by Annexin V-FITC/propidium iodide based flow cytometry (reference value: 0.2 %); type: functional; outline: as §3

Chain of Tyrosine-protein kinase BTK (Q06187 whole entry): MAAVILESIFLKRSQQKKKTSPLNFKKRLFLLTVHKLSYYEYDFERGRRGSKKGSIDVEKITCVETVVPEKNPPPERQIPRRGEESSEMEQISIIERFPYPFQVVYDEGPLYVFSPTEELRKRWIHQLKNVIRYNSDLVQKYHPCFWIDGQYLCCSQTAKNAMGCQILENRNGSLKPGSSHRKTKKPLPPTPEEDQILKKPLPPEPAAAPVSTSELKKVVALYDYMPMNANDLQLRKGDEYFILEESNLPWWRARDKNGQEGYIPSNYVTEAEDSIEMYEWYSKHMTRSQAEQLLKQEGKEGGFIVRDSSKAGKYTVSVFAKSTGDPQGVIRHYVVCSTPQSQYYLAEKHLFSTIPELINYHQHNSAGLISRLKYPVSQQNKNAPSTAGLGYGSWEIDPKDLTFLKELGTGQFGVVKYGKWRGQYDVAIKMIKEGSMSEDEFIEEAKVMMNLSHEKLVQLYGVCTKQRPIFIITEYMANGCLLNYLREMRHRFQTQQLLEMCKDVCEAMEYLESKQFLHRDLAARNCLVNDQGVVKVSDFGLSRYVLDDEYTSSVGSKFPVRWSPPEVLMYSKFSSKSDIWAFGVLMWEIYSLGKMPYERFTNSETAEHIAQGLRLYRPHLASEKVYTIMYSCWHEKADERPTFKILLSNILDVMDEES

SMILES	IC50 [1] [µM]	IC50 [2] [µM]	IC50 [3] [µM]	Activity [4] [%]	Activity [5] [%]	Activity [6] [%]	other results
C=CC(=O)Nc1cccc(Nc2nc(Nc3ccc(OCCCP(=O)(OCC)OCC)cc3)ncc2F)c1	0.0216	11.5	16.4	–	–	–	–
C=CC(=O)Nc1cccc(Nc2nc(Nc3ccc(CP(=O)(OCC)N4CCOCC4)cc3)ncc2Cl)c1 (stereo not drawn)	0.112	27.4	7.71	–	–	–	–
C=CC(=O)Nc1cccc(Nc2nc(Nc3ccc(OCCOC)cc3)ncc2F)c1 [SPEBRUTINIB]	–	–	–	31	47.9	20.9	viability at 10 µM (Ramos [7]; Homo sapiens, Ramos, 48 h, read-out: Activity): 54.2%; Activity (Ramos [8]): 20.4%; Activity (Ramos [9]): 21.1%; Activity (Ramos [10]): 4.3%
C=CC(=O)Nc1cccc(Nc2nc(Nc3ccc(CP(=O)(OCC)OCC)cc3)ncc2F)c1	0.0321	9.36	34.9	–	–	–	–
C=CC(=O)Nc1cccc(Nc2nc(Nc3ccc(CP(=O)(OCC)OCC)cc3)ncc2Cl)c1	0.00123	11.7	13.5	–	–	–	–
C=CC(=O)N1CCC[C@@H](n2nc(-c3ccc(Oc4ccccc4)cc3)c3c(N)ncnc32)C1 [IBRUTINIB]	–	–	–	43.2	50.2	6.57	Activity (Ramos [7]): 52%; Activity (Ramos [9]): 37%; Activity (Ramos [10]): 0.1%
C=CC(=O)Nc1cccc(Nc2nc(Nc3ccc(OCCCP(=O)(OCC)OCC)cc3)ncc2Cl)c1	0.0106	5.4	6.07	–	–	–	–
C=CC(=O)Nc1cccc(Nc2nc(Nc3ccc(OCCCP(=O)(OCC)N4CCOCC4)cc3)ncc2Cl)c1 (stereo not drawn)	0.00082	3.17	6.69	38	50.8	11.2	viability at 1 µM (Ramos [11]): 50.9%; Activity (Ramos [12]): 5.9%; Activity [13]: 36.9%; Activity [14]: 55.4%; Activity [15]: 7.68%; Activity [16]: 36.4%; Activity [17]: 54.3%; Activity [18]: 9.29%; Activity (Ramos [19]): 27.7%; Activity (Ramos [20]): 15.6%; viability at 5 µM (Ramos [21]): 40.2%; Activity (Ramos [22]): 7.5%; Activity (Ramos [23]): 37.6%; Activity (Ramos [24]): 14.7%

— ChEMBL document CHEMBL3872267, “Design and synthesis of phosphoryl-substituted diphenylpyrimidines (Pho-DPPYs) as potent Bruton's tyrosine kinase (BTK) inhibitors: Targeted treatment of B lymphoblastic leukemia cell lines” (Bioorg Med Chem, 2017)
